This passage reports IC50 results from ChEMBL document CHEMBL1130162, “Structure-activity relationships of cysteine-lacking pentapeptide derivatives that inhibit ras farnesyltransferase” (J Med Chem, 1997).

pIC50: −log10 of the molar value. Some results are limits rather than exact numbers.

The pIC50 is the negative decadic logarithm of the IC50, by convention in mol/L. Read a high pIC50 as a small IC50.

For the experiment, the target named is Protein farnesyltransferase (Rattus norvegicus, UniProt Q02293+Q04631). In words: Inhibitory concentration against rat brain farnesyltransferase. An outline of the steps: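 Rat brain FTase (40-fold purified), pH 7.4, in 30 mM potassium phosphate, 5 mM phosphate plus 50 mM Hepes, or 50 mM Hepes. Buffer also held 7 mM DTT, 1.2 mM MgCl2 and protease inhibitors. Final substrates were 0.12 μM [1-3H]FPP and 0.1 μM biotinyl-aminoheptanoyl-TKCVIM, with inhibitor varied from DMSO stock. Reaction ran 30 min at 37 °C, was stopped with streptavidin beads, and was counted by scintillation proximity. Generally n = 2.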

Turning to `C[C@H](NC(=O)[C@@H](Cc1c[nH]c2ccccc12)NC(=O)[C@H](NC(=O)[C@@H](Cc1ccc(OCc2ccccc2)cc1)NC(=O)[C@@H](Cc1cnc[nH]1)NC(=O)OCc1ccccc1)[C@@H](C)OCc1ccccc1)C(N)=O`, the pIC50 was 7.82.

Compound `C[C@H](NC(=O)[C@@H](Cc1c[nH]c2ccccc12)NC(=O)[C@@H](COCc1ccccc1)NC(=O)[C@@H](Cc1ccc(OCc2ccccc2)cc1)NC(=O)[C@@H](Cc1cnc[nH]1)NC(=O)OCC1c2ccccc2-c2ccccc21)C(N)=O` showed a pIC50 of 5.80.

Turning to `C[C@H](NC(=O)[C@@H](Cc1c[nH]c2ccccc12)NC(=O)[C@@H](COCc1ccccc1)NC(=O)[C@@H](Cc1ccc(OCc2ccccc2)cc1)NC(=O)C(Cc1c[nH]cn1)NC(=O)OCc1ccccc1)C(N)=O` (stereo not given in full), the pIC50 is 7.09.

`C[C@H](NC(=O)[C@@H](Cc1c[nH]c2ccccc12)NC(=O)[C@@H](COCc1ccccc1)NC(=O)[C@H](CC(=O)O)NC(=O)[C@@H](Cc1c[nH]cn1)NC(=O)OCc1ccccc1)C(N)=O`: the pIC50 is 7.42.

Regarding `C[C@H](NC(=O)[C@@H](Cc1c[nH]c2ccccc12)NC(=O)[C@@H](COCc1ccccc1)NC(=O)[C@H](C)NC(=O)[C@@H](Cc1c[nH]cn1)NC(=O)OCc1ccccc1)C(N)=O`, the pIC50 was 6.00.

Take `C[C@H](NC(=O)[C@@H](Cc1c[nH]c2ccccc12)NC(=O)[C@@H](COCc1ccccc1)NC(=O)[C@H](CS)NC(=O)[C@@H](Cc1c[nH]cn1)NC(=O)OCc1ccccc1)C(N)=O`: the pIC50 was 5.31.

With `C[C@H](NC(=O)[C@@H](Cc1c[nH]c2ccccc12)NC(=O)[C@@H](COCc1ccccc1)NC(=O)[C@@H](Cc1ccc(OCc2ccccc2)cc1)NC(=O)[C@@H](Cc1c[nH]cn1)NC(=O)[C@@H]1CCC(=O)N1)C(N)=O`, the negative-log IC50 (pIC50) was less than 4.70.

`C[C@H](NC(=O)[C@@H](Cc1c[nH]c2ccccc12)NC(=O)[C@@H](COCc1ccccc1)NC(=O)[C@@H](Cc1ccc(OCc2ccccc2)cc1)NC(=O)[C@@H](Cc1c[nH]cn1)NC(=O)OC1CCCCC1)C(N)=O`: the pIC50 is 5.42.

The compound `C[C@H](NC(=O)[C@@H](Cc1c[nH]c2ccccc12)NC(=O)C(Cc1ccccc1)NC(=O)[C@@H](Cc1ccc(OCc2ccccc2)cc1)NC(=O)[C@@H](Cc1c[nH]cn1)NC(=O)OCc1ccccc1)C(N)=O` (stereo not given in full) gave a negative-log IC50 (pIC50) of 6.89. Against the preceding compound, the pIC50 is 1.47 log units higher.

As for `C[C@H](NC(=O)[C@@H](Cc1c[nH]c2ccccc12)NC(=O)[C@@H](COCc1ccccc1)NC(=O)[C@@H](Cc1ccc(OCc2ccccc2)cc1)NC(=O)C(N)CCCNC(=O)OCc1ccccc1)C(N)=O` (stereo not given in full), the pIC50 is 5.33.

In turn, `C[C@H](NC(=O)[C@@H](Cc1c[nH]c2ccccc12)NC(=O)[C@@H](COCc1ccccc1)NC(=O)[C@@H](Cc1ccc(OCc2ccccc2)cc1)NC(=O)C(Cc1c[nH]c2ccccc12)NC(=O)OCc1ccccc1)C(N)=O` (stereo not given in full) had a pIC50 of less than 4.70.

In the case of `C[C@H](NC(=O)[C@@H](Cc1c[nH]c2ccccc12)NC(=O)[C@@H](COCc1ccccc1)NC(=O)[C@@H](Cc1ccc(OCc2ccccc2)cc1)NC(=O)[C@@H](Cc1cnc[nH]1)NC(=O)OCc1ccccc1)C(=O)NN`, the pIC50 is 7.19.

Compound `COC(=O)[C@H](C)NC(=O)[C@@H](Cc1c[nH]c2ccccc12)NC(=O)[C@@H](COCc1ccccc1)NC(=O)[C@@H](Cc1ccc(OCc2ccccc2)cc1)NC(=O)[C@@H](Cc1cnc[nH]1)NC(=O)OCc1ccccc1` gave a pIC50 of 7.32.

Consider `C[C@H](NC(=O)[C@@H](Cc1c[nH]c2ccccc12)NC(=O)[C@@H](COCc1ccccc1)NC(=O)[C@@H](Cc1ccc(OCc2ccccc2)cc1)NC(=O)C(Cc1ccccc1)NC(=O)OCc1ccccc1)C(N)=O` (stereo not given in full), for which the pIC50 is less than 4.70.

For `CCNC(=O)[C@H](C)NC(=O)[C@@H](Cc1c[nH]c2ccccc12)NC(=O)[C@@H](COCc1ccccc1)NC(=O)[C@@H](Cc1ccc(OCc2ccccc2)cc1)NC(=O)[C@@H](Cc1c[nH]cn1)NC(=O)OCc1ccccc1`, the pIC50 is 6.77.

In turn, `C[C@H](NC(=O)[C@@H](Cc1c[nH]c2ccccc12)NC(=O)[C@H](COCc1ccccc1)NC(=O)[C@@H](Cc1ccc(OCc2ccccc2)cc1)NC(=O)[C@@H](Cc1cnc[nH]1)NC(=O)OCc1ccccc1)C(N)=O` had a pIC50 of 4.89. Against the preceding compound, the pIC50 is 1.88 log units lower.

`C[C@H](NC(=O)[C@@H](Cc1c[nH]c2ccccc12)NC(=O)[C@@H](COCc1ccccc1)NC(=O)C(CCCCN)NC(=O)[C@@H](Cc1cnc[nH]1)NC(=O)OCc1ccccc1)C(N)=O` (stereo not given in full) gave a pIC50 of 5.72. This pIC50 is 0.83 log units higher than that of the compound before.

Compound `C[C@H](NC(=O)[C@@H](Cc1c[nH]c2ccccc12)NC(=O)[C@@H](COCc1ccccc1)NC(=O)C(CCC(N)=O)NC(=O)[C@@H](Cc1cnc[nH]1)NC(=O)OCc1ccccc1)C(N)=O` (stereo not given in full) gave a negative-log IC50 (pIC50) of 7.27. This pIC50 lies 1.55 log units higher than the previous one.

`C[C@H](NC(=O)[C@@H](Cc1c[nH]c2ccccc12)NC(=O)[C@@H](COCc1ccccc1)NC(=O)[C@@H](Cc1ccc(OCc2ccccc2)cc1)NC(=O)C(CS)NC(=O)OCc1ccccc1)C(N)=O` (stereo not given in full) gave a negative-log IC50 (pIC50) of 6.77.

For the compound `C[C@H](NC(=O)[C@@H](Cc1c[nH]c2ccccc12)NC(=O)[C@@H](CS)NC(=O)[C@@H](Cc1ccc(OCc2ccccc2)cc1)NC(=O)[C@@H](Cc1cnc[nH]1)NC(=O)OCc1ccccc1)C(N)=O`, the negative logarithm of the IC50 (pIC50) was 8.40.

`C[C@H](NC(=O)[C@@H](Cc1c[nH]c2ccccc12)NC(=O)[C@@H](CCC(=O)O)NC(=O)[C@@H](Cc1ccc(OCc2ccccc2)cc1)NC(=O)[C@@H](Cc1c[nH]cn1)NC(=O)OCc1ccccc1)C(N)=O` had a pIC50 of 6.70. This pIC50 lies 1.70 log units lower than the previous one.

For the compound `CC(NC(=O)[C@@H](Cc1c[nH]c2ccccc12)NC(=O)[C@@H](COCc1ccccc1)NC(=O)[C@@H](Cc1ccc(OCc2ccccc2)cc1)NC(=O)[C@@H](Cc1c[nH]cn1)NC(=O)OCc1ccccc1)C(N)=O` (stereo not given in full), the pIC50 was 8.07.

With `C[C@H](NC(=O)[C@@H](Cc1c[nH]c2ccccc12)NC(=O)[C@@H](COCc1ccccc1)NC(=O)[C@@H](Cc1ccc(OCc2ccccc2)cc1)NC(=O)[C@@H](Cc1cnc[nH]1)NC(=O)OC1CCC1)C(N)=O`, the pIC50 is 5.49.

For `C[C@H](NC(=O)[C@@H](Cc1c[nH]c2ccccc12)NC(=O)[C@@H](COCc1ccccc1)NC(=O)[C@@H](Cc1ccc(OCc2ccccc2)cc1)NC(=O)[C@@H](Cc1c[nH]cn1)NC(=O)OCc1ccccc1)C(=O)O`, the pIC50 was 7.32.

Consider `C[C@H](NC(=O)[C@H](Cc1c[nH]c2ccccc12)NC(=O)[C@@H](COCc1ccccc1)NC(=O)[C@@H](Cc1ccc(OCc2ccccc2)cc1)NC(=O)[C@@H](Cc1cnc[nH]1)NC(=O)OCc1ccccc1)C(N)=O`, for which the pIC50 was 5.06.

`C[C@H](NC(=O)[C@@H](Cc1c[nH]c2ccccc12)NC(=O)[C@@H](COCc1ccccc1)NC(=O)[C@@H](Cc1ccc(OCc2ccccc2)cc1)NC(=O)[C@H](Cc1cnc[nH]1)NC(=O)OCc1ccccc1)C(N)=O` showed a pIC50 of 7.46.

In the case of `C[C@H](NC(=O)[C@@H](Cc1c[nH]c2ccccc12)NC(=O)[C@@H](CSCc1ccccc1)NC(=O)[C@@H](Cc1ccc(OCc2ccccc2)cc1)NC(=O)[C@@H](Cc1cnc[nH]1)NC(=O)OCc1ccccc1)C(N)=O`, the pIC50 was 7.82. This pIC50 is 0.36 log units higher than that of the compound before.

Compound `C[C@H](NC(=O)[C@@H](Cc1c[nH]c2ccccc12)NC(=O)[C@@H](COCc1ccccc1)NC(=O)[C@@H](CCc1ccccc1)NC(=O)[C@@H](Cc1c[nH]cn1)NC(=O)OCc1ccccc1)C(N)=O` had a pIC50 of 7.74.

The compound `C[C@H](NC(=O)[C@@H](Cc1c[nH]c2ccccc12)NC(=O)[C@@H](CO)NC(=O)[C@@H](Cc1ccc(OCc2ccccc2)cc1)NC(=O)[C@@H](Cc1cnc[nH]1)NC(=O)OCc1ccccc1)C(N)=O` showed a pIC50 of 5.74.

`CC(NC(=O)[C@@H](COCc1ccccc1)NC(=O)[C@@H](Cc1ccc(OCc2ccccc2)cc1)NC(=O)[C@@H](Cc1cnc[nH]1)NC(=O)OCc1ccccc1)C(=O)N[C@@H](C)C(N)=O` (stereo not given in full): the pIC50 is 6.60.

Compound `C[C@H](NC(=O)[C@@H](Cc1c[nH]c2ccccc12)NC(=O)[C@@H](COCc1ccccc1)NC(=O)[C@@H](Cc1ccc(OCc2ccccc2)cc1)NC(=O)[C@H](N)Cc1cnc[nH]1)C(N)=O` showed a pIC50 of 5.35.

In turn, `CC(=O)N[C@H](Cc1cnc[nH]1)C(=O)N[C@H](Cc1ccc(OCc2ccccc2)cc1)C(=O)N[C@H](COCc1ccccc1)C(=O)N[C@H](Cc1c[nH]c2ccccc12)C(=O)N[C@@H](C)C(N)=O` gave a negative-log IC50 (pIC50) of 5.00. This pIC50 lies 0.35 log units lower than the previous one.

With `C[C@H](NC(=O)C(Cc1ccccc1)NC(=O)[C@@H](COCc1ccccc1)NC(=O)[C@@H](Cc1ccc(OCc2ccccc2)cc1)NC(=O)[C@@H](Cc1cnc[nH]1)NC(=O)OCc1ccccc1)C(N)=O` (stereo not given in full), the pIC50 is 5.60.

As for `CC(NC(=O)[C@@H](Cc1ccc(OCc2ccccc2)cc1)NC(=O)[C@@H](Cc1c[nH]cn1)NC(=O)OCc1ccccc1)C(=O)N[C@H](Cc1c[nH]c2ccccc12)C(=O)N[C@@H](C)C(N)=O` (stereo not given in full), the pIC50 is 5.96.

Consider `CC(NC(=O)OCc1ccccc1)C(=O)N[C@H](Cc1ccc(OCc2ccccc2)cc1)C(=O)N[C@H](COCc1ccccc1)C(=O)N[C@H](Cc1c[nH]c2ccccc12)C(=O)N[C@@H](C)C(N)=O` (stereo not given in full), for which the pIC50 was less than 4.70.

The compound `C[C@H](NC(=O)[C@@H](Cc1c[nH]c2ccccc12)NC(=O)[C@@H](COCc1ccccc1)NC(=O)C(CCC(=O)O)NC(=O)[C@@H](Cc1c[nH]cn1)NC(=O)OCc1ccccc1)C(N)=O` (stereo not given in full) gave a negative-log IC50 (pIC50) of 7.74.

`C[C@H](NC(=O)[C@@H](Cc1c[nH]c2ccccc12)NC(=O)[C@@H](COCc1ccccc1)NC(=O)C(CC1CCCCC1)NC(=O)[C@@H](Cc1cnc[nH]1)NC(=O)OCc1ccccc1)C(N)=O` (stereo not given in full) gave a pIC50 of 7.18.

In turn, `C[C@@H](NC(=O)[C@H](Cc1c[nH]c2ccccc12)NC(=O)[C@H](COCc1ccccc1)NC(=O)[C@H](Cc1ccccc1)NC(=O)[C@H](Cc1c[nH]cn1)NC(=O)OCc1ccccc1)C(N)=O` (single isomer, unassigned) had a pIC50 of 8.05.

The compound `C[C@@H](NC(=O)[C@H](Cc1c[nH]c2ccccc12)NC(=O)[C@H](COCc1ccccc1)NC(=O)[C@@H](Cc1ccc(O)cc1)NC(=O)[C@H](Cc1cnc[nH]1)NC(=O)OCc1ccccc1)C(N)=O` (stereo in doubt) showed a negative-log IC50 (pIC50) of 6.77.

In the case of `C[C@@H](NC(=O)[C@H](Cc1c[nH]c2ccccc12)NC(=O)[C@H](COCc1ccccc1)NC(=O)[C@@H](Cc1ccccc1)NC(=O)[C@H](Cc1cnc[nH]1)NC(=O)OCc1ccccc1)C(N)=O` (stereo in doubt), the pIC50 was 7.10. This pIC50 lies 0.33 log units higher than the previous one.
